Data from ChEMBL document CHEMBL4364248, “Discovery of 1,2,4-oxadiazole-Containing hydroxamic acid derivatives as histone deacetylase inhibitors potential application in cancer therapy” (Eur J Med Chem, 2019).
The source made the active and inactive calls. No cut-off for these calls is given here.

What was measured:
[1] = target: Histone deacetylase 3/Nuclear receptor corepressor 2 (HDAC3/NCoR2) (Homo sapiens, UniProt O15379); experiment: Inhibition of human recombinant full length C-terminal His-tagged HDAC3 (1 to 428 residues)/N-terminal GST-tagged NCOR2 (395 to 489 residues) expressed in Sf9 cells using Ac-peptide-AMC as substrate after 1 hr by fluorescence assay
Histone deacetylase 9 = Histone deacetylase 9 (Homo sapiens, UniProt Q9UKV0); experiment: Inhibition of recombinant C-terminal His-tagged human HDAC9 (604 to 1066 residues) expressed in baculovirus infected Sf9 cells using Ac-peptide-AMC as substrate after 1 hr by fluorescence assay
HCT-116 = experiment: Antiproliferative activity against human HCT116 cells after 72 hrs by MTT assay; format: functional, cell-based; details: HCT-116, 72 h
MDA-MB-231 = experiment: Antiproliferative activity against human MDA-MB-231 cells after 72 hrs by MTT assay; format: functional, cell-based; details: MDA-MB-231, 72 h
HepG2 = experiment: Antiproliferative activity against human HepG2 cells after 72 hrs by MTT assay; format: functional, cell-based; details: HepG2, 72 h
RPMI-8226 = experiment: Antiproliferative activity against human RPMI8226 cells after 72 hrs by MTT assay; format: functional, cell-based; details: RPMI-8226, 72 h
JeKo-1 [2] = experiment: Antiproliferative activity against human JeKo1 cells after 72 hrs by MTT assay; format: functional, cell-based; details: JeKo-1, 72 h
[3] = target: T1, Histone deacetylase 1/2/3 (Homo sapiens) (UniProt Q13547+O15379+Q92769); experiment: Inhibition of HDAC1/2/3 in human MM1S cells assessed as increase in H3 acetylation after 6 hrs by Western blot analysis; format: cell-based
[4] = target: T1, Histone deacetylase 1/2/3 (Homo sapiens); experiment: Inhibition of HDAC1/2/3 in human MM1S cells assessed as upregulation of H3 acetylation at 40 nM after 6 hrs by Western blot analysis; format: cell-based
JeKo-1 [5] = experiment: Cell cycle arrest in human JeKo1 cells assessed as accumulation at G2/M phase at 10 nM after 24 hrs by propidium iodide staining based flow cytometric analysis (reference value: 10.71 %); format: functional
JeKo-1 [6] = experiment: Induction of apoptosis in human JeKo1 cells assessed as viable cells at 10 nM after 48 hrs by annexin V-FITC/propidium iodide staining-based flow cytometric method (reference value: 91.6 %); format: functional; details: JeKo-1, 48 h, read-out: Activity
Method in brief: (§1)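 Jeko-1 cells were grown in RPMI-1640 with 10% FBS at 37 °C under 5% CO2. They were exposed to 0, 10, 100 or 1000 nM for 48 h, then apoptosis induction was analysed.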

JeKo-1 [7] = experiment: Induction of apoptosis in human JeKo1 cells assessed as viable cells at 100 nM after 48 hrs by annexin V-FITC/propidium iodide staining-based flow cytometric method (reference value: 91.6 %); format: functional; details: JeKo-1, 48 h, read-out: Activity; method in brief: as §1
JeKo-1 [8] = experiment: Induction of apoptosis in human JeKo1 cells assessed as early apoptotic cells at 100 nM after 48 hrs by annexin V-FITC/propidium iodide staining-based flow cytometric method (reference value: 3.34 %); format: functional; method in brief: as §1
JeKo-1 [9] = experiment: Induction of apoptosis in human JeKo1 cells assessed as necrotic cells at 100 nM after 48 hrs by annexin V-FITC/propidium iodide staining-based flow cytometric method (reference value: 2.03 %); format: functional; method in brief: as §1
JeKo-1 [10] = experiment: Induction of apoptosis in human JeKo1 cells assessed as viable cells at 1000 nM after 48 hrs by annexin V-FITC/propidium iodide staining-based flow cytometric method (reference value: 91.6 %); format: functional; details: JeKo-1, 48 h, read-out: Activity; method in brief: as §1
JeKo-1 [11] = experiment: Induction of cell cycle arrest in human JeKo1 cells assessed as accumulation at G1 phase after 24 hrs by propidium iodide staining-based flow cytometric method; format: functional
[12] = AUC ( 0 to t) in Sprague-Dawley rat at 5 mg/kg, iv measured upto 24 hrs by LC-MS/MS analysis; format: ADME, organism-based; parameters: dose 5 mg/kg, time < 24 hr, route intravenous; details: in vivo
Method in brief: (§2)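 SD rats (200-250 g), six per time point, given 5 mg/kg as a tail-vein bolus or orally. Blood was taken by cardiac puncture before dosing and at 5, 15, 30, 45 min and 1, 2, 4, 6, 8, 10, 12 and 24 h. Plasma was spun at 4000 g for 15 min at 4 °C and stored at -80 °C. Analysis was LC-MS/MS with multiple-reaction monitoring, followed by noncompartmental analysis.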

[13] = Clearance in Sprague-Dawley rat at 5 mg/kg, po measured upto 24 hrs by LC-MS/MS analysis; format: ADME, organism-based; details: in vivo; method in brief: as §2
[14] = Volume of distribution at steady state in Sprague-Dawley rat at 5 mg/kg, po measured upto 24 hrs by LC-MS/MS analysis; format: ADME, organism-based; details: in vivo
Method in brief: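 SD rats (200-250 g), six per time point, given 5 mg/kg orally; blood drawn by cardiac puncture at 0, 5, 15, 30, 45 min and 1, 2, 4, 6, 8, 10, 12, 24 h, held on ice. Plasma separated by centrifugation (4000 g, 15 min, 4 °C), stored at -80 °C, assayed by LC-MS/MS in multiple-reaction monitoring mode; parameters from noncompartmental analysis.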

Daudi [15] = experiment: Antitumour activity against human Daudi cells xenografted in NOD/SCID mouse assessed as reduction in tumour growth at 10 mg/kg, iv treated on day 1,3 and 5 per week and measured for every 2 days; format: functional; details: read-out: TGI
Method in brief: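 Daudi cells (107 in 100 µL serum-free RPMI 1640) were injected s.c. into the right flank of 5–6 week female NOD/SCID mice. At 100–200 mm3, mice were randomized six per group. Dosing was 10 mg/kg i.v. or 20 mg/kg p.o. in 8% HP-β-CD on days 1, 3 and 5 each week. Tumors were measured by caliper every 2 days, with TV = length × width² × 0.5.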

Daudi [16] = experiment: Antitumour activity against human Daudi cells xenografted in NOD/SCID mouse assessed as increase in acetylated H4 expression at 20 mg/kg, po treated on day 1,3 and 5 per week by immunohistochemical analysis; format: functional, organism-based
Method in brief: (§3)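 Daudi s.c. xenografts in female NOD/SCID mice (5–6 weeks) were randomized six per group at 100–200 mm3. Dosing was 10 mg/kg i.v. or 20 mg/kg p.o. in 8% HP-β-CD on days 1, 3 and 5 weekly. Tumors were collected at study end for immunohistochemistry, with comparison to the control group.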

Daudi [17] = experiment: Antitumour activity against human Daudi cells xenografted in NOD/SCID mouse assessed as DNA damage at 20 mg/kg, po treated on day 1,3 and 5 per week; format: functional, organism-based; method in brief: as §3
[18] = Toxicity in NOD/SCID mouse xenografted with human Daudi cells assessed as abnormal behavior at 10 mg/kg, iv treated on day 1,3 and 5 per week and measured for every 2 days; format: organism-based; details: in vivo, 48 h
Method in brief: (§4)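 Female NOD/SCID mice (5–6 weeks) bearing s.c. Daudi xenografts, six per group. Dosing was 10 mg/kg i.v. or 20 mg/kg p.o. in 8% HP-β-CD on days 1, 3 and 5 weekly. Behaviour was observed, and organ tissues were collected at sacrifice for H&E staining.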

[19] = Toxicity in NOD/SCID mouse xenografted with human Daudi cells at 10 mg/kg, iv treated on day 1,3 and 5 per week and measured for every 2 days; format: organism-based; details: in vivo, 48 h; method in brief: as §4
[20] = Toxicity in NOD/SCID mouse xenografted with human Daudi cells assessed as organ damage at 10 mg/kg, iv treated on day 1,3 and 5 per week and measured for every 2 days by H and E staining based assay; format: organism-based; details: in vivo, 48 h; method in brief: as §4

Chain of Histone deacetylase 9 (Q9UKV0 whole entry, the tested form may be a part): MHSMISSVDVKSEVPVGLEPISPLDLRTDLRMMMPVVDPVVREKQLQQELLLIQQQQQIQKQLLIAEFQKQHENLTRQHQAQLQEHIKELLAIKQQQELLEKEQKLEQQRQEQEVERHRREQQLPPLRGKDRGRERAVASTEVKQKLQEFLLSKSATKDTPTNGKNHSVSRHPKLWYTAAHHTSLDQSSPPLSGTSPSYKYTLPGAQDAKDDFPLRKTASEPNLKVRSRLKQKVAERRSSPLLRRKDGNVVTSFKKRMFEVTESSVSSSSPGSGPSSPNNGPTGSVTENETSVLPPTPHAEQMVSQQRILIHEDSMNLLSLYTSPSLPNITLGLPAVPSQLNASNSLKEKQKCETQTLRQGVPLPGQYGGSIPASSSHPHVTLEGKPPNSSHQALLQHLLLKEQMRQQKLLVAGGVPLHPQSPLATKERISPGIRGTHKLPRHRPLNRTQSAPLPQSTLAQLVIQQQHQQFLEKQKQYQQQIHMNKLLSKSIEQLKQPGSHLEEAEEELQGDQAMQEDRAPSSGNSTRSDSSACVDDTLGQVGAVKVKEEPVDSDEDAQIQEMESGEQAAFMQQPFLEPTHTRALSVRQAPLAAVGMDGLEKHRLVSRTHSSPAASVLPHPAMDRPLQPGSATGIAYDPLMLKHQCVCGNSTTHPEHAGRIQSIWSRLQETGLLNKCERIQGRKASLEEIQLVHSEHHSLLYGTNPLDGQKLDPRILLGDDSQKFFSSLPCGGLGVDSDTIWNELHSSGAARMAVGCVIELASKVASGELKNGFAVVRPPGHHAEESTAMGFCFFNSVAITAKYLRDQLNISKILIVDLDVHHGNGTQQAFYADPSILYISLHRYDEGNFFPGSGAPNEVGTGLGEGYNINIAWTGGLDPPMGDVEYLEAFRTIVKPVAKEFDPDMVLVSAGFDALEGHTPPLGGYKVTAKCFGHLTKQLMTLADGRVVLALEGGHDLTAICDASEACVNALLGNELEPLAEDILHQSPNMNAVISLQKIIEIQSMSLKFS
Chain of Histone deacetylase 3/Nuclear receptor corepressor 2 (HDAC3/NCoR2) (O15379 whole entry, the tested form may be a part): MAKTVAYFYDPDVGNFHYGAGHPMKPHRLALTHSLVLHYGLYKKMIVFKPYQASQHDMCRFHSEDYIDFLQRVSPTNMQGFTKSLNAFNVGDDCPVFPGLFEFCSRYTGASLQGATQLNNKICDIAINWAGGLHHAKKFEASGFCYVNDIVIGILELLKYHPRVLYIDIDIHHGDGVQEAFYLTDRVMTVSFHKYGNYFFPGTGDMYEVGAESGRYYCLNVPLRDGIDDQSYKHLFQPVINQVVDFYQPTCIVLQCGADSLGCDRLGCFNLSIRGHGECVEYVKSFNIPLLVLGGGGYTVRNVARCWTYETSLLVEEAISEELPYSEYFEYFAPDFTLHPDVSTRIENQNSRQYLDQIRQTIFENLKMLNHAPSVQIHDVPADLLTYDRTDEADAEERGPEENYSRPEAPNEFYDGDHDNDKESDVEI
Chain of Histone deacetylase 3/Nuclear receptor corepressor 2 (HDAC3/NCoR2) (Q9Y618 whole entry, further chain, the tested form may be a part): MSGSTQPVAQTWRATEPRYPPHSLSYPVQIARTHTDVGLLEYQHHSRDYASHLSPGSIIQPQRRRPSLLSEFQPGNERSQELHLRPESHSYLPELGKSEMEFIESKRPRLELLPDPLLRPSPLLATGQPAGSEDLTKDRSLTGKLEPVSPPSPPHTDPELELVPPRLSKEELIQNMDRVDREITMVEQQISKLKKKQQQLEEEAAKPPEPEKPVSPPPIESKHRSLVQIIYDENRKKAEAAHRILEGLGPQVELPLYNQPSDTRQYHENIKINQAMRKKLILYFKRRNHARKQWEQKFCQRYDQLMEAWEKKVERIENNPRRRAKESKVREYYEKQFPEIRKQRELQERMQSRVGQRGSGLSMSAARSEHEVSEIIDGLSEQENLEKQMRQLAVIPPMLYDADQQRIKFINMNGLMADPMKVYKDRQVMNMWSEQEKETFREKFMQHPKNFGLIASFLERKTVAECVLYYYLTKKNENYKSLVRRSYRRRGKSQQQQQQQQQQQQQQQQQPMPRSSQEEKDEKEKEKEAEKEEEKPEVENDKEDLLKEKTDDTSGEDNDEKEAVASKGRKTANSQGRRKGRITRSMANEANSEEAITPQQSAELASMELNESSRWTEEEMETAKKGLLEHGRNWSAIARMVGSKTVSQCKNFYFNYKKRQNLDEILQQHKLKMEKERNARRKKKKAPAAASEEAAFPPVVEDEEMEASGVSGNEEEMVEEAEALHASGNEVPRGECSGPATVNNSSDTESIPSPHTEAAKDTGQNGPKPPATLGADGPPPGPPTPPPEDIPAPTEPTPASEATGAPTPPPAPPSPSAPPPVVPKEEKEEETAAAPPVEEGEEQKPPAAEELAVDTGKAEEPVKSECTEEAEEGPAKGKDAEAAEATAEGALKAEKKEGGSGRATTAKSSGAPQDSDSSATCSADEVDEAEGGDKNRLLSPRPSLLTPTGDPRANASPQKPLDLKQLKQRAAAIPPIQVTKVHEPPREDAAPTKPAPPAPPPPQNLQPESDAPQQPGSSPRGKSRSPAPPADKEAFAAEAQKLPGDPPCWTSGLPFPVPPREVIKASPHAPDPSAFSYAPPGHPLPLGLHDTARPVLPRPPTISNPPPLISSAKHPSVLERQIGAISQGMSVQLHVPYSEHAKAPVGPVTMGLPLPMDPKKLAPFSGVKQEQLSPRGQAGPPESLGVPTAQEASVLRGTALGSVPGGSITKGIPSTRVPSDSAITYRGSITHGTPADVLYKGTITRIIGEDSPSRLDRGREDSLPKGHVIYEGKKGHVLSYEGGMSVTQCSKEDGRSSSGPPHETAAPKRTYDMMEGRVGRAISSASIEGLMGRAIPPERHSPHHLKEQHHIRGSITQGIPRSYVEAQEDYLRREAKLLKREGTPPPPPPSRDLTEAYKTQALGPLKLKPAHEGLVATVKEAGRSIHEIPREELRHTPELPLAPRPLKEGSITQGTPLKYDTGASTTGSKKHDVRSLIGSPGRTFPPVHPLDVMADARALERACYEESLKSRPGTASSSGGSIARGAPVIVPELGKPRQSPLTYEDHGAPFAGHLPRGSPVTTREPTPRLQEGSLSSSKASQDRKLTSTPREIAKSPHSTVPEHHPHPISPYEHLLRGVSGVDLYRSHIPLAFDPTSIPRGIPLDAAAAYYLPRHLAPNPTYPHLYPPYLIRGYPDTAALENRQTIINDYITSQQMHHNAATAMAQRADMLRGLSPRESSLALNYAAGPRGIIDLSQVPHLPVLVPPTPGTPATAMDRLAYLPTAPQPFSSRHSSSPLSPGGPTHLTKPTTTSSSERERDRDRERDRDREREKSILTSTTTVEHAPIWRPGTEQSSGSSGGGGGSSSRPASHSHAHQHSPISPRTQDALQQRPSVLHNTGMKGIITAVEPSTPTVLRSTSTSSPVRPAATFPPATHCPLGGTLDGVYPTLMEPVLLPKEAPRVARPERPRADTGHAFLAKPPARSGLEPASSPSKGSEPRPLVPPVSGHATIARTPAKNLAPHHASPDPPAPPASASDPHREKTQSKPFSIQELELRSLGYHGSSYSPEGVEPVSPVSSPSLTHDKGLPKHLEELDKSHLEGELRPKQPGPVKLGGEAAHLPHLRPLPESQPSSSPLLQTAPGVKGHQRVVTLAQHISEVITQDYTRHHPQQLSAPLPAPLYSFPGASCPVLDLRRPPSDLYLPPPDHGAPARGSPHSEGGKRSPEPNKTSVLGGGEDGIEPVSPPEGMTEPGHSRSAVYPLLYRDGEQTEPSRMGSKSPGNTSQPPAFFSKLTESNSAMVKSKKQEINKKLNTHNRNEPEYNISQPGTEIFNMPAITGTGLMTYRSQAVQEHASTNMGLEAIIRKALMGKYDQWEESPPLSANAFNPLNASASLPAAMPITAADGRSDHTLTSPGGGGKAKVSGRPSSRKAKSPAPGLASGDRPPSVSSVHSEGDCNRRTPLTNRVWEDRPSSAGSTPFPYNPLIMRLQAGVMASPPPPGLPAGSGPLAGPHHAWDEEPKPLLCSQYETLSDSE

With `Cc1ccc(CN2CCC(c3noc(CN(C)c4ncc(C(=O)NO)cn4)n3)CC2)cc1` the IC50 [1] was 3 nM, the IC50 (Histone deacetylase 9) was 441 nM and the IC50 (HCT-116) was 16 nM. For the same molecule, the IC50 (MDA-MB-231) was 25.6 nM, the IC50 (HepG2) was 13 nM and the IC50 (RPMI-8226) was 15.6 nM. For the same molecule, the IC50 (JeKo-1 [2]) was 7.2 nM, the inhibition [3] was “Dose-dependent effect” and the inhibition [4] was “Active”. For the same molecule, the Activity (JeKo-1 [5]) was 9.1%, the viability at 0.01 µM (JeKo-1 [6]) was 91.8% and the viability at 0.1 µM (JeKo-1 [7]) was 54.3%. The Activity (JeKo-1 [8]) was 28.3%, the Activity (JeKo-1 [9]) was 0.061% and the viability at 1 µM (JeKo-1 [10]) was 26.9%. For the same molecule, the Activity (JeKo-1 [11]) was “Dose-dependent effect”, the AUC(0-t) at 24 h [12] was 433 ng·h/mL and the CL/F [13] was 372 mL/min/kg. The Vdss [14] was 29.13 L/kg, the inhibition in vivo at 10 mg/kg (Daudi [15]) was 46.1% and the Activity (Daudi [16]) was “Active”. For the same molecule, the Activity (Daudi [17]) was “Active”, the Activity [18] was “Non-Toxic” and the Activity [19] was “Non-Toxic”. The Activity [20] was “Non-Toxic”.
